Test results published in ChEMBL document CHEMBL5724801, “EUbOPEN Chemogenomics Library - Multiplex” (2024).
Values joined by “and” are separate entries in the source; they are usually repeats but may differ in a detail not shown here. Equal entries are not always repeated.

Tested on: U2OS
Test: Multiplex assay against U2OS
Format: toxicity, cell-based
Details: human
Procedure, shortened: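 At seeding, live cells were stained with Hoechst33342, BioTracker Green Microtubule Cytoskeleton Dye, MitoTracker Red and Annexin V Alexa Fluor 680. After compound addition they were imaged on a CQ1 microscope at 37°C and 5% CO2, and CellPathfinder machine-learning gating sorted them into Hoechst high-intensity objects or normal cells, with normal cells further split into healthy, pyknosed or fragmented nuclei and pyknosed cells into mitotic or apoptotic. Tubulin, mitochondrial-mass and membrane-permeability phenotypes are given as per cents of cells with healthy nuclei.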

[1] = 12 h, 1 µM, compound concentration 1 uM
[2] = 12 h, 10 µM, compound concentration 10 uM
[3] = 24 h, 1 µM, compound concentration 1 uM
[4] = 24 h, 10 µM, compound concentration 10 uM
[5] = 48 h, 1 µM, compound concentration 1 uM
[6] = 48 h, 10 µM, compound concentration 10 uM

CC1(COc2ccc3c(c2)ncn3-c2ccc3cccc(N4CCC(N)CC4)c3n2)COC1 [CRENOLANIB]
Population Apoptotic (%) [1]: 58% and 25% | Population Fragmented Nuclei (%) [1]: 36% and 28% | Population Healthy Nuclei (%) [1]: 50% and 60% | Population Hoechst High Intensity Objects (%) [1]: 9% and 13% | Population Membrane Permeable-Phenotype (%) [1]: 87% and 82% | Population Mitochondria Different-Phenotype (%) [1]: 51% and 73% | Population Mitotic Cells (%) [1]: 41% and 75% | Population Normal (%) [1]: 90% and 86% | Population Pyknosed Nuclei (%) [1]: 13% and 10% | Population Tubulin-Different-Phenotype (%) [1]: 92% and 88% | Total Cell Count [1]: 143 and 86 | Population Apoptotic (%) [2]: 81% and 92% | Population Fragmented Nuclei (%) [2]: 43% and 37% | Population Healthy Nuclei (%) [2]: 11% and 21% | Population Hoechst High Intensity Objects (%) [2]: 21% and 24% | Population Membrane Permeable-Phenotype (%) [2]: 76% and 47% | Population Mitochondria Different-Phenotype (%) [2]: 80% and 76% | Population Mitotic Cells (%) [2]: 18% and 7% | Population Normal (%) [2]: 78% and 75% | Population Pyknosed Nuclei (%) [2]: 44% and 41% | Population Tubulin-Different-Phenotype (%) [2]: 88% and 85% | Total Cell Count [2]: 274 | Population Apoptotic (%) [3]: 71% and 54% | Population Fragmented Nuclei (%) [3]: 39% and 25% | Population Healthy Nuclei (%) [3]: 45% and 62% | Population Hoechst High Intensity Objects (%) [3]: 9% and 10% | Population Membrane Permeable-Phenotype (%) [3]: 71% and 67% | Population Mitochondria Different-Phenotype (%) [3]: 62% and 67% | Population Mitotic Cells (%) [3]: 28% and 45% | Population Normal (%) [3]: 90% and 89% | Population Pyknosed Nuclei (%) [3]: 14% and 12% | Population Tubulin-Different-Phenotype (%) [3]: 87% and 72% | Total Cell Count [3]: 156 and 98 | Population Apoptotic (%) [4]: 93% and 100% | Population Fragmented Nuclei (%) [4]: 46% and 53% | Population Healthy Nuclei (%) [4]: 8% and 11% | Population Hoechst High Intensity Objects (%) [4]: 37% and 36% | Population Membrane Permeable-Phenotype (%) [4]: 42% and 44% | Population Mitochondria Different-Phenotype (%) [4]: 50% and 77% | Population Mitotic Cells (%) [4]: 6% and 0% | Population Normal (%) [4]: 62% and 63% | Population Pyknosed Nuclei (%) [4]: 45% and 34% | Population Tubulin-Different-Phenotype (%) [4]: 50% and 77% | Total Cell Count [4]: 254 | Population Apoptotic (%) [5]: 88% and 62% | Population Fragmented Nuclei (%) [5]: 41% and 37% | Population Healthy Nuclei (%) [5]: 43% and 48% | Population Hoechst High Intensity Objects (%) [5]: 8% and 4% | Population Membrane Permeable-Phenotype (%) [5]: 35% and 53% | Population Mitochondria Different-Phenotype (%) [5]: 40% and 37% | Population Normal (%) [5]: 91% and 95% | Population Pyknosed Nuclei (%) [5]: 14% and 13% | Population Tubulin-Different-Phenotype (%) [5]: 44% and 51% | Total Cell Count [5]: 186 | Population Apoptotic (%) [6]: 100% | Population Fragmented Nuclei (%) [6]: 51% and 57% | Population Healthy Nuclei (%) [6]: 11% and 13% | Population Hoechst High Intensity Objects (%) [6]: 42% and 29% | Population Membrane Permeable-Phenotype (%) [6]: 43% and 50% | Population Mitochondria Different-Phenotype (%) [6]: 37% and 35% | Population Mitotic Cells (%) [6]: 0% | Population Normal (%) [6]: 58% and 70% | Population Pyknosed Nuclei (%) [6]: 37% and 28% | Population Tubulin-Different-Phenotype (%) [6]: 56% and 28% | Total Cell Count [6]: 250 and 144

Cl.N=C(N)NC(=O)Cc1c(Cl)cccc1Cl [GUANFACINE HYDROCHLORIDE]
Population Apoptotic (%) [1]: 80% and 100% | Population Fragmented Nuclei (%) [1]: 28% and 20% | Population Healthy Nuclei (%) [1]: 55% and 72% | Population Hoechst High Intensity Objects (%) [1]: 4% and 2% | Population Membrane Permeable-Phenotype (%) [1]: 5% and 8% | Population Mitochondria Different-Phenotype (%) [1]: 1% and 2% | Population Mitotic Cells (%) [1]: 19% and 0% | Population Normal (%) [1]: 95% and 97% | Population Pyknosed Nuclei (%) [1]: 16% and 7% | Population Tubulin-Different-Phenotype (%) [1]: 2% and 6% | Total Cell Count [1]: 165 and 129 | Population Apoptotic (%) [2]: 87% and 77% | Population Fragmented Nuclei (%) [2]: 27% and 18% | Population Healthy Nuclei (%) [2]: 61% and 74% | Population Hoechst High Intensity Objects (%) [2]: 1% | Population Membrane Permeable-Phenotype (%) [2]: 10% and 12% | Population Mitochondria Different-Phenotype (%) [2]: 3% and 7% | Population Mitotic Cells (%) [2]: 12% and 22% | Population Normal (%) [2]: 98% | Population Pyknosed Nuclei (%) [2]: 11% and 7% | Population Tubulin-Different-Phenotype (%) [2]: 7% and 10% | Total Cell Count [2]: 280 and 130 | Population Apoptotic (%) [3]: 75% and 83% | Population Fragmented Nuclei (%) [3]: 32% and 18% | Population Healthy Nuclei (%) [3]: 56% and 74% | Population Hoechst High Intensity Objects (%) [3]: 3% and 0% | Population Membrane Permeable-Phenotype (%) [3]: 5% and 8% | Population Mitochondria Different-Phenotype (%) [3]: 3% and 4% | Population Mitotic Cells (%) [3]: 25% and 16% | Population Normal (%) [3]: 96% and 99% | Population Pyknosed Nuclei (%) [3]: 10% and 7% | Population Tubulin-Different-Phenotype (%) [3]: 2% and 5% | Total Cell Count [3]: 194 and 160 | Population Apoptotic (%) [4]: 84% and 83% | Population Fragmented Nuclei (%) [4]: 25% and 15% | Population Healthy Nuclei (%) [4]: 64% and 76% | Population Hoechst High Intensity Objects (%) [4]: 0% and 2% | Population Membrane Permeable-Phenotype (%) [4]: 9% and 10% | Population Mitochondria Different-Phenotype (%) [4]: 2% and 4% | Population Mitotic Cells (%) [4]: 15% and 16% | Population Normal (%) [4]: 99% and 97% | Population Pyknosed Nuclei (%) [4]: 9% and 7% | Population Tubulin-Different-Phenotype (%) [4]: 4% and 5% | Total Cell Count [4]: 326 and 160 | Population Apoptotic (%) [5]: 89% and 90% | Population Fragmented Nuclei (%) [5]: 28% and 16% | Population Healthy Nuclei (%) [5]: 60% and 73% | Population Hoechst High Intensity Objects (%) [5]: 2% and 3% | Population Membrane Permeable-Phenotype (%) [5]: 4% and 8% | Population Mitochondria Different-Phenotype (%) [5]: 3% and 4% | Population Mitotic Cells (%) [5]: 10% and 9% | Population Normal (%) [5]: 97% and 96% | Population Pyknosed Nuclei (%) [5]: 10% | Population Tubulin-Different-Phenotype (%) [5]: 3% and 6% | Total Cell Count [5]: 262 and 217 | Population Apoptotic (%) [6]: 90% and 95% | Population Fragmented Nuclei (%) [6]: 21% and 14% | Population Healthy Nuclei (%) [6]: 68% and 74% | Population Hoechst High Intensity Objects (%) [6]: 2% and 1% | Population Membrane Permeable-Phenotype (%) [6]: 8% and 10% | Population Mitochondria Different-Phenotype (%) [6]: 3% and 1% | Population Mitotic Cells (%) [6]: 9% and 4% | Population Normal (%) [6]: 97% and 98% | Population Pyknosed Nuclei (%) [6]: 10% and 11% | Population Tubulin-Different-Phenotype (%) [6]: 4% and 3% | Total Cell Count [6]: 440 and 213
